The source made the active and inactive calls. No cut-off for these calls is given here.
Tests used:
[1] = tested on: Escherichia coli; test: Inhibition of LuxR-dependent quorum sensing activity in Escherichia coli harboring reporter plasmid LuxI-GFP assessed as reduction in 3-oxo-C6-HSL-induced GFP expression at 3.1 ug/ml measured every 15 mins for 14 hrs by fluorescence assay
Summary of the method: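 E. coli luxI-gfp monitor: overnight culture 16 h, 37 °C, 180 rpm, diluted to OD450 0.1 in BT minimal medium with 10% A10, 0.5% glucose, 0.5% Casamino Acids. Signal 3-oxo-C6-HSL at 10 nM final. GFP read at ex 485/em 535 nm and OD450 every 15 min, 14 h, 34 °C. Triplicate, 2-fold dilutions from 100 μg/ml.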

[2] = tested on: Escherichia coli; test: Growth inhibition of Escherichia coli at 6.2 to 100 ug/ml
Summary of the method: (§1)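 E. coli luxI-gfp reporter: overnight culture 16 h, 37 °C, 180 rpm, diluted to OD450 0.1 in BT minimal medium with 10% A10, 0.5% glucose, 0.5% Casamino Acids. 3-oxo-C6-HSL at 10 nM final. Growth read as OD450 every 15 min over 14 h at 34 °C alongside GFP. Triplicate, 2-fold dilutions from 100 μg/ml.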

[3] = target: T1, HTH-type quorum-sensing regulator RhlR (Pseudomonas aeruginosa (strain ATCC 15692 / PAO1 / 1C / PRS 101 / LMG12228)) (UniProt P54292); test: Inhibition of RhlR-dependent quorum sensing activity in Pseudomonas aeruginosa harboring reporter plasmid rhlA-gfp assessed as reduction in GFP expression up to 100 ug/ml measured every 15 mins for 14 hrs by fluorescence assay
T1 sequence (whole entry): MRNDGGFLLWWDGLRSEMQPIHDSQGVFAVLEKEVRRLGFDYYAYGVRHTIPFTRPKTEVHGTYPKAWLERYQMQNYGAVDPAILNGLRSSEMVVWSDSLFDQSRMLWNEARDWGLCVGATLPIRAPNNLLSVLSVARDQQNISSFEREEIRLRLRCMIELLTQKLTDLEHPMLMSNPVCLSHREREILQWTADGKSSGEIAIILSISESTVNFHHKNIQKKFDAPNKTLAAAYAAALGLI
Summary of the method: (§2)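 P. aeruginosa lasB-gfp and rhlA-gfp reporters, grown 16 h at 37 °C with shaking, then diluted to OD450 0.1 in BT minimal medium (10% A10, 0.5% glucose, 0.5% Casamino Acids). No added signal molecule. Fluorescence at 485/535 nm and growth monitored every 15 min for 14 h at 34 °C. Concentrations up to 100 µg/ml.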

[4] = tested on: Pseudomonas aeruginosa; test: Inhibition of LasR-dependent quorum sensing activity in Pseudomonas aeruginosa harboring reporter plasmid lasB-GFP assessed as reduction in GFP expression up to 100 ug/ml measured every 15 mins for 14 hrs by fluorescence assay; summary of the method: as §2
[5] = tested on: Saccharomyces cerevisiae; test: Inhibition of yeast Pma1 at 100 uM preincubated for 30 mins by spectrophotometric method
Summary of the method: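 Pma1 purified from Saccharomyces cerevisiae plasma membrane, 0.5 µg per reaction. Enzyme preincubated 30 min at room temperature with 100 µM compound. Reaction buffer: 5 mM ATP, 10 mM MgSO4, 50 mM KNO3, 5 mM NaN3, 3.5 mM molybdate, 20 mM MES-KOH pH 5.9. Run 30 min, then stopped with acidic molybdate/ascorbate/SDS. Released phosphate read at 860 nm after arsenite-citrate treatment (Baginski method).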

[6] = tested on: Escherichia coli; test: Growth inhibition of Escherichia coli at 3.13 ug/ml; summary of the method: as §1

## CCCCc1ccc(C(=O)O)nc1 [FUSARIC ACID]
[1]
  inhibition: Active
[2]
  growth inhibition (GI): Toxic
[3]
  inhibition: inactive
[4]
  inhibition: inactive
[5]
  inhibition: inactive
[6]
  growth inhibition (GI): Non-Toxic

Source: ChEMBL document CHEMBL4002598, “Fusaric acid and analogues as Gram-negative bacterial quorum sensing inhibitors” (Eur J Med Chem, 2017)
